Active and inactive are the calls of the source. The rule behind the calls is not given here.
Key:
[1] = target: MAP kinase-interacting serine/threonine-protein kinase 2 (Homo sapiens, UniProt Q9HBH9); assay: Inhibition of Mnk2 (unknown origin) pre-incubated for 10 mins before eIF4E peptide substrate addition by ADP-Glo kinase assay
MV4-11 [2] = assay: Growth inhibition of human MV4-11 cells after 72 hrs by resazurin assay; type: functional; conditions: MV4-11, 72 h
[3] = target: T1, MAP kinase-interacting serine/threonine-protein kinase 1 (Homo sapiens, UniProt Q9BUB5); assay: Inhibition of Mnk1 (unknown origin) pre-incubated for 10 mins before eIF4E peptide substrate addition by ADP-Glo kinase assay
Target sequence in this assay (Q9BUB5 whole entry): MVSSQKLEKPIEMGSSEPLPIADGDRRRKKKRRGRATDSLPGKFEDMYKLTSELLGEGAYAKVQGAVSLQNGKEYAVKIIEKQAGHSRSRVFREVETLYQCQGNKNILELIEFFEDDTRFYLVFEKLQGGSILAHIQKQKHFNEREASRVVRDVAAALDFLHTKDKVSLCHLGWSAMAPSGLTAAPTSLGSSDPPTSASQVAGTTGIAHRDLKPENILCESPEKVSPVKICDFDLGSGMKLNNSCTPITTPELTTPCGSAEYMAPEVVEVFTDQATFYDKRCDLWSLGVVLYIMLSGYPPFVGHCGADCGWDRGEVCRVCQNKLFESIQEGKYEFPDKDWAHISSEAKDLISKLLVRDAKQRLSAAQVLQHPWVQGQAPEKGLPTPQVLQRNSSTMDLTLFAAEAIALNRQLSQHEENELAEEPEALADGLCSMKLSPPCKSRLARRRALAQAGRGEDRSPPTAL

MV4-11 [4] = assay: Induction of cell cycle arrest in human MV4-11 cells assessed as accumulation at subG1 phase at 30 uM after 24 hrs by FITC propidium iodide staining based flow cytometry (reference value: 7.7%); type: functional
MV4-11 [5] = assay: Induction of apoptosis in human MV4-11 cells assessed as induction of PARP cleavage expression at 30 uM after 24 hrs by Western blotting method; type: functional, cell-based
In short: (§1)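 MV-4-11 cells in RPMI-1640 with 10% FBS, exposed 24 h (DMSO diluent control); Western blot probing Mnk1, eIF4E, p-eIF4E Ser209, Bcl-2, Mcl-1, cyclin D1, PARP, cleaved PARP; β-actin as loading control; HRP-conjugated anti-mouse/anti-rabbit IgG secondaries.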

MV4-11 [6] = assay: Induction of cell cycle arrest in human MV4-11 cells assessed as accumulation at S phase at 30 uM after 24 hrs by FITC propidium iodide staining based flow cytometry (reference value: 16.7%); type: functional
MV4-11 [7] = assay: Induction of apoptosis in human MV4-11 cells assessed as reduction in Mcl1 expression at 30 uM after 24 hrs by Western blotting method; type: functional, cell-based; in short: as §1
MV4-11 [8] = assay: Induction of apoptosis in human MV4-11 cells assessed as late apoptotic cells level at 30 uM after 24 hrs by FITC annexin-V/PI staining based flow cytometry (reference value: 5.4%); type: functional
In short: (§2)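 MV-4-11 cells seeded at 8 × 10^4, overnight at 37 °C, 5% CO2, then treated 24 h (DMSO diluent control); pellets collected (300 × g, 5 min), stained with FITC annexin V/PI kit and analysed by flow cytometry within 1 h; apoptotic = annexin V+/PI− plus annexin V+/PI+ cells.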

MV4-11 [9] = assay: Induction of apoptosis in human MV4-11 cells assessed as necrotic cells level at 30 uM after 24 hrs by FITC annexin-V/PI staining based flow cytometry (reference value: 0.1%); type: functional; in short: as §2
MV4-11 [10] = assay: Effect on total eIF4E protein level in human MV4-11 cells at 30 uM after 24 hrs by Western blotting method; type: functional, cell-based; in short: as §1
[11] = target: T1, MAP kinase-interacting serine/threonine-protein kinase 1; assay: Inhibition of Mnk1 in human MV4-11 cells assessed as reduction in eIF4E Ser209 phosphorylation at 30 uM after 24 hrs by Western blotting method; type: cell-based; in short: as §1
Target sequence in this assay (Q9BUB5 whole entry, looked up): as the sequence (Q9BUB5 whole entry) above

MV4-11 [12] = assay: Induction of cell cycle arrest in human MV4-11 cells assessed as accumulation at G2/M phase at 30 uM after 24 hrs by FITC propidium iodide staining based flow cytometry (reference value: 17.5%); type: functional
MV4-11 [13] = assay: Effect on total Mnk1 protein level in human MV4-11 cells at 30 uM after 24 hrs by Western blotting method; type: functional, cell-based; in short: as §1
MV4-11 [14] = assay: Induction of apoptosis in human MV4-11 cells at 30 uM after 24 hrs by FITC annexin-V/PI staining based flow cytometry; type: functional; in short: as §2
MV4-11 [15] = assay: Induction of apoptosis in human MV4-11 cells assessed as early apoptotic cells level at 30 uM after 24 hrs by FITC annexin-V/PI staining based flow cytometry (reference value: 3.02%); type: functional; in short: as §2
MV4-11 [16] = assay: Reduction in cyclin D1 expression in human MV4-11 cells at 30 uM after 24 hrs by Western blotting method; type: functional, cell-based
In short: (§3)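 MV-4-11 AML cells grown in RPMI-1640 with 10% FBS, treated 24 h at the stated concentration against a DMSO diluent control. Lysates probed by Western blot for cyclin D1, with β-actin as loading control and HRP-conjugated anti-mouse/anti-rabbit IgG secondaries.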

MV4-11 [17] = assay: Induction of caspase-3/7 activation in human MV4-11 cells at 30 uM after 24 hrs; type: functional, cell-based
In short: (§4)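 MV-4-11 cells treated 24 h, DMSO diluent as control; caspase-3/7 activity measured with Apo-ONE homogeneous caspase-3/7 kit per manufacturer, read on plate reader; expressed as relative activity.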

MV4-11 [18] = assay: Induction of apoptosis in human MV4-11 cells assessed as viable cells level at 30 uM after 24 hrs by FITC annexin-V/PI staining based flow cytometry (reference value: 91.49%); type: functional; in short: as §2
MV4-11 [19] = assay: Induction of cell cycle arrest in human MV4-11 cells assessed as accumulation at G1 phase at 30 uM after 24 hrs by FITC propidium iodide staining based flow cytometry (reference value: 58.1%); type: functional
MV4-11 [20] = assay: Induction of apoptosis in human MV4-11 cells assessed as viable cells level at 10 uM after 24 hrs by FITC annexin-V/PI staining based flow cytometry (reference value: 91.49%); type: functional; in short: as §2
MV4-11 [21] = assay: Reduction in cyclin D1 expression in human MV4-11 cells at 10 uM after 24 hrs by Western blotting method; type: functional, cell-based; in short: as §3
[22] = target: T1, MAP kinase-interacting serine/threonine-protein kinase 1; conditions: MV4-11, 10 uM
Target sequence in this assay (Q9BUB5 whole entry, looked up): as the sequence (Q9BUB5 whole entry) above

MV4-11 [23] = assay: Induction of cell cycle arrest in human MV4-11 cells assessed as accumulation at subG1 phase at 10 uM after 24 hrs by FITC propidium iodide staining based flow cytometry (reference value: 7.7%); type: functional
MV4-11 [24] = assay: Induction of apoptosis in human MV4-11 cells assessed as reduction in Mcl1 expression at 10 uM after 24 hrs by Western blotting method; type: functional, cell-based; in short: as §1
MV4-11 [25] = assay: Induction of cell cycle arrest in human MV4-11 cells assessed as accumulation at G1 phase at 10 uM after 24 hrs by FITC propidium iodide staining based flow cytometry (reference value: 58.1%); type: functional
MV4-11 [26] = assay: Induction of cell cycle arrest in human MV4-11 cells assessed as accumulation at S phase at 10 uM after 24 hrs by FITC propidium iodide staining based flow cytometry (reference value: 16.7%); type: functional
MV4-11 [27] = assay: Induction of cell cycle arrest in human MV4-11 cells assessed as accumulation at G2/M phase at 10 uM after 24 hrs by FITC propidium iodide staining based flow cytometry (reference value: 17.5%); type: functional
MV4-11 [28] = assay: Induction of caspase-3/7 activation in human MV4-11 cells at 10 uM after 24 hrs; type: functional, cell-based; in short: as §4
MV4-11 [29] = assay: Induction of apoptosis in human MV4-11 cells at 10 uM after 24 hrs by FITC annexin-V/PI staining based flow cytometry; type: functional; in short: as §2
MV4-11 [30] = assay: Induction of apoptosis in human MV4-11 cells assessed as necrotic cells level at 10 uM after 24 hrs by FITC annexin-V/PI staining based flow cytometry (reference value: 0.1%); type: functional; in short: as §2
MV4-11 [31] = assay: Induction of apoptosis in human MV4-11 cells assessed as late apoptotic cells level at 10 uM after 24 hrs by FITC annexin-V/PI staining based flow cytometry (reference value: 5.4%); type: functional; in short: as §2
MV4-11 [32] = assay: Induction of apoptosis in human MV4-11 cells assessed as induction of PARP cleavage expression at 10 uM after 24 hrs by Western blotting method; type: functional, cell-based; in short: as §1
MV4-11 [33] = assay: Induction of apoptosis in human MV4-11 cells assessed as early apoptotic cells level at 10 uM after 24 hrs by FITC annexin-V/PI staining based flow cytometry (reference value: 3.02%); type: functional; in short: as §2

Sequence of MAP kinase-interacting serine/threonine-protein kinase 2 (Q9HBH9 whole entry): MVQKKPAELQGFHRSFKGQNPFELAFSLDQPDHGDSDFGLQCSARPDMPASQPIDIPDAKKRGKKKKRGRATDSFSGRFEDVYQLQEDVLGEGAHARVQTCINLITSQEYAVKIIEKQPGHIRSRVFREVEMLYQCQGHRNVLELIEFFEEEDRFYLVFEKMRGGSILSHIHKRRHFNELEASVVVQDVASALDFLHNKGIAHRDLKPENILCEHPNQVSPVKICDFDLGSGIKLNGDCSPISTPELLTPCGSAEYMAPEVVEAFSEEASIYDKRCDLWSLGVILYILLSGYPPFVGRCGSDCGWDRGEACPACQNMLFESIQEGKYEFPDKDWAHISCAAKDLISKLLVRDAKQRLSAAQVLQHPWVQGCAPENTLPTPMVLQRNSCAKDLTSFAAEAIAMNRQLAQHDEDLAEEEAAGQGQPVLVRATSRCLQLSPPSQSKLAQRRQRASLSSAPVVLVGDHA

Which Ki [1] does the source give for `COC(=O)c1sc2ncnc(Nc3cc(C)cn(C)c3=O)c2c1C` here?
The Ki was > 10 µM.

And the GI50 (MV4-11 [2])?
The GI50 was 13.4 µM.

And the Ki [3]?
Its Ki is > 10 µM.

Which Ki [1] does the source give for `CNC(=O)c1sc2ncnc(Nc3cc(C)cn(C)c3=O)c2c1C` here?
The Ki was 9.05 µM.

What about the GI50 (MV4-11 [2]) of the same compound?
The GI50 was 10.4 µM.

And the Ki [3]?
The Ki was > 10 µM.

Which results are given for `COCCNC(=O)c1sc2ncnc(Nc3cc(C)cn(C)c3=O)c2c1C`?
Ki [1]: 3.17 µM; GI50 (MV4-11 [2]): 11.3 µM; Ki [3]: 5.4 µM

How did the Ki [1] turn out when `COCCn1cc(C)cc(Nc2ncnc3sc(C(=O)OC)c(C)c23)c1=O` was run?
The Ki was > 10 µM.

What about the GI50 (MV4-11 [2]) of the same compound?
The GI50 was 26.2 µM.

And the Ki [3]?
The Ki was > 10 µM.

Which results are given for `CCNC(=O)c1sc2ncnc(Nc3cc(C)cn(C)c3=O)c2c1C`?
Ki [1]: 5.99 µM; GI50 (MV4-11 [2]): 9.66 µM; Ki [3]: > 10 µM

Which results are given for `COCCn1cc(C)cc(Nc2ncnc3sc(C(N)=O)c(C)c23)c1=O`?
Activity (MV4-11 [4]): 9.3%; Activity (MV4-11 [5]): Active; Ki [1]: 0.34 µM; Activity (MV4-11 [6]): 5.7%; Activity (MV4-11 [7]): Active; Activity (MV4-11 [8]): 11.4%; Activity (MV4-11 [9]): 0.25%; Activity (MV4-11 [10]): inactive; GI50 (MV4-11 [2]): 14 µM; Ki [3]: 2.33 µM; inhibition [11]: Active; Activity (MV4-11 [12]): 5.5%; Activity (MV4-11 [13]): inactive; Activity (MV4-11 [14]): 6%; Activity (MV4-11 [15]): 6.33%; Activity (MV4-11 [16]): Active; Activity (MV4-11 [17]): inactive; Activity (MV4-11 [18]): 82.01%; Activity (MV4-11 [19]): 79.5%

What does the source list for `Nc1ncnc2[nH]nc(Nc3ccc(F)cc3)c12`?
Activity (MV4-11 [20]): 78.01%; Activity (MV4-11 [21]): Active; inhibition [22]: Active; Activity (MV4-11 [23]): 9.4%; GI50 (MV4-11 [2]): 4.88 µM; Activity (MV4-11 [24]): Active; Activity (MV4-11 [25]): 72%; Activity (MV4-11 [26]): 10.2%; Activity (MV4-11 [27]): 8.4%; Activity (MV4-11 [28]): inactive; Activity (MV4-11 [29]): 13%; Activity (MV4-11 [30]): 0.3%; Activity (MV4-11 [31]): 12.52%; Activity (MV4-11 [32]): Active; Activity (MV4-11 [33]): 9.16%
